This note sets out measurements from ChEMBL document CHEMBL5696442, “Discovery of type II inhibitors of TGFβ-activated kinase 1 (TAK1) and mitogen-activated protein kinase kinase kinase kinase 2 (MAP4K2)” (J Med Chem, 2015).

The inhibition is the drop in the measured response relative to a control, in per cent.

Experiment [1] addresses Serine/threonine-protein kinase tousled-like 2 (Homo sapiens) (UniProt Q86UE8). Put plainly: Inhibition of TLK2 Lys1 labeling site in human A-375 cells at 0.5 uM by KiNativ Profiling analysis relative to control. In kind it is cell-based.
The target of experiment [2] is Ankyrin repeat and protein kinase domain-containing protein 1 (Homo sapiens) (UniProt Q8NFD2). Put plainly: Inhibition of ANKK1 (unknown origin) at 1 uM by Ambit Kinomescan binding assay relative to control.
Experiment [3] has as its target Ribosomal protein S6 kinase alpha-1 (Homo sapiens) (UniProt Q15418). Put plainly: Inhibition of RSK1 domain1 Lys2 labeling site harbouring DLKPENILLDEEGHIKLTDFGLSK in human A-375 cells at 5 uM by KiNativ Profiling analysis relative to control. The class given is cell-based. A digest of the protocol:
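Live A375 melanoma cells treated with compound at 5 or 0.5 μM, then lysed. Lysate kinases were labeled with a lysine-reactive ATP or ADP-biotin probe. Inhibition was read as protection of labeling sites from the probe.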

Experiment [4] concerns the target T1, Mitogen-activated protein kinase kinase kinase 5 (Homo sapiens) (UniProt Q99683).
T1 sequence (whole entry): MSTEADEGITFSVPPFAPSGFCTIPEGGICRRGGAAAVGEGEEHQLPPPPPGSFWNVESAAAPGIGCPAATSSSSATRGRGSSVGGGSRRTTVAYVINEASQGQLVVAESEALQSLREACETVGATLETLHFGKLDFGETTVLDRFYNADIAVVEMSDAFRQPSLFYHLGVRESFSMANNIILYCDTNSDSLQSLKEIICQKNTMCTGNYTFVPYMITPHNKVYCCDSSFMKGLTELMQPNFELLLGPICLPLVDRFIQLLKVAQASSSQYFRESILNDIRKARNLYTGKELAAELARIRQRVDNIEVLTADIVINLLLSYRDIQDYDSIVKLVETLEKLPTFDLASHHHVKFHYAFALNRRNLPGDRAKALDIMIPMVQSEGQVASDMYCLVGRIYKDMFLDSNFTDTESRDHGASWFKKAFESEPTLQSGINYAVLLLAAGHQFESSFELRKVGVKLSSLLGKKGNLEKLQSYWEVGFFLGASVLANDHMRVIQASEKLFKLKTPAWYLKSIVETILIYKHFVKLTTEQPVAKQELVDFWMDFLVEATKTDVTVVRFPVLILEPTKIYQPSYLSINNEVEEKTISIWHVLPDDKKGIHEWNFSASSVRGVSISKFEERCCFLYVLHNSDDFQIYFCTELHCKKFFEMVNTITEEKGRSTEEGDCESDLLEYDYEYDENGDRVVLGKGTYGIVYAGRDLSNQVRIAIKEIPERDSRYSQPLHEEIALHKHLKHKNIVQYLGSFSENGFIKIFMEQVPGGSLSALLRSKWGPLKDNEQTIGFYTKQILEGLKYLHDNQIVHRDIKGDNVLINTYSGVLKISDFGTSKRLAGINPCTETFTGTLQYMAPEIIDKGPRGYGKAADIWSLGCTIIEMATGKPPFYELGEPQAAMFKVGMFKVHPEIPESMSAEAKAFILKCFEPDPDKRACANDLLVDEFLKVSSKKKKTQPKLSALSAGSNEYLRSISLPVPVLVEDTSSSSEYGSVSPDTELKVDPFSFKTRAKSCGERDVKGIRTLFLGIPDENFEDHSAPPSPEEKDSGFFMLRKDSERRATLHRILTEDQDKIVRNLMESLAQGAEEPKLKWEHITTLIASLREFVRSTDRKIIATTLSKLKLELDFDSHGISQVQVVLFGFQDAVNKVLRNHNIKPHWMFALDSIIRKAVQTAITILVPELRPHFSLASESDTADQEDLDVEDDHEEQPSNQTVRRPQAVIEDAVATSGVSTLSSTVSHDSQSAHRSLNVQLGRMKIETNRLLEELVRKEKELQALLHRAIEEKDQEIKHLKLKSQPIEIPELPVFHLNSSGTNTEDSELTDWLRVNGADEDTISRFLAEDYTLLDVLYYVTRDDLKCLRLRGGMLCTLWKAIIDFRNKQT
Put plainly: Inhibition of MAP3K5 Lys2 labeling site in human A-375 cells at 0.05 uM by KiNativ Profiling analysis relative to control. The class given is cell-based.

Experiment [5] has as its target Mitogen-activated protein kinase 14 (Homo sapiens, UniProt Q16539). Put plainly: Inhibition of p38alpha K2 labeling site in human Huh-7 cells at 10 uM by KiNativ Profiling analysis relative to control. The class given is cell-based.
For experiment [6], the target named is Proto-oncogene tyrosine-protein kinase Src (Homo sapiens, UniProt P12931). Put plainly: Inhibition of SRC K1 labeling site in human Huh-7 cells at 10 uM by KiNativ Profiling analysis relative to control. In kind it is cell-based.
The target in experiment [7] is RAC-beta serine/threonine-protein kinase (Homo sapiens) (UniProt P31751). Put plainly: Inhibition of AKT2 (unknown origin) at 10 uM by Ambit Kinomescan binding assay.
Experiment [8] has as its target Calcium/calmodulin-dependent protein kinase type II subunit gamma (Homo sapiens) (UniProt Q13555). Put plainly: Inhibition of CaMK2g Lys1 labeling site harbouring TSTQEYAAKIINTKK in human Huh-7 cells at 1 uM by KiNativ Profiling analysis relative to control. In kind it is cell-based.
The target of experiment [9] is Cyclin-dependent kinase 8 (Homo sapiens) (UniProt P49336). Put plainly: Inhibition of CDK8 Lys2 labeling site in human Huh-7 cells at 1 uM by KiNativ Profiling analysis relative to control. The class given is cell-based.
Experiment [10] has as its target Phosphatidylinositol 4-kinase type 2-beta (Homo sapiens) (UniProt Q8TCG2). Put plainly: Inhibition of PI4K2B ATP labeling site in human Huh-7 cell lysate at 1 uM by KiNativ Profiling analysis relative to control. The class given is subcellular.

Each structure is given as a SMILES string. The source made the active and inactive calls. The calls are words filed in the database; no cut-off is given here.

Sequence of Cyclin-dependent kinase 8 (Homo sapiens) (P49336 whole entry): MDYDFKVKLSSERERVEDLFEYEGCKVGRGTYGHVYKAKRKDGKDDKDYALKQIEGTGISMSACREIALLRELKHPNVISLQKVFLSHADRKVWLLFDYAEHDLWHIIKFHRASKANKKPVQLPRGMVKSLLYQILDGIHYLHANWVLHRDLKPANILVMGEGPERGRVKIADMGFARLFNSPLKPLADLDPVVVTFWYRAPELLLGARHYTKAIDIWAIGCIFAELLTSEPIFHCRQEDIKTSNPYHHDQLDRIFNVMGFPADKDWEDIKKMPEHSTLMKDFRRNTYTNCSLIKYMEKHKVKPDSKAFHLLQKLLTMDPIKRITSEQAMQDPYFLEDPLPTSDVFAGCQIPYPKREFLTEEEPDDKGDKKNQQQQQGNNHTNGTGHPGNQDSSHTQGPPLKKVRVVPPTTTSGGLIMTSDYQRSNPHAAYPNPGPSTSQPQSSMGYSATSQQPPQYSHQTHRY
Sequence of Phosphatidylinositol 4-kinase type 2-beta (Homo sapiens) (Q8TCG2 whole entry): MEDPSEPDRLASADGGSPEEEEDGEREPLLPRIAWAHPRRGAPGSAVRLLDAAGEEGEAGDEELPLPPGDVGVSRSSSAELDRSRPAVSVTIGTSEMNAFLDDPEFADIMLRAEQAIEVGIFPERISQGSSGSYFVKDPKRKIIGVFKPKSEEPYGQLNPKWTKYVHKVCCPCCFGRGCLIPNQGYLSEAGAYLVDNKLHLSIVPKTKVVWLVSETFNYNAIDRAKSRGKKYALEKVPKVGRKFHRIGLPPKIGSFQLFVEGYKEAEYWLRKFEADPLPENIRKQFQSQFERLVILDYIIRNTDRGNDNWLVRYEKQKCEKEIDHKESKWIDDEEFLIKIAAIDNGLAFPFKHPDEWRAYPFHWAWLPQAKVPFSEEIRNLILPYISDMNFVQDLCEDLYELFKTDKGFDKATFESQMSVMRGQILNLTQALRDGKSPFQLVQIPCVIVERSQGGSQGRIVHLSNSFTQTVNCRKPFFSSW
Sequence of Ribosomal protein S6 kinase alpha-1 (Homo sapiens) (Q15418 whole entry, the tested form may be a part): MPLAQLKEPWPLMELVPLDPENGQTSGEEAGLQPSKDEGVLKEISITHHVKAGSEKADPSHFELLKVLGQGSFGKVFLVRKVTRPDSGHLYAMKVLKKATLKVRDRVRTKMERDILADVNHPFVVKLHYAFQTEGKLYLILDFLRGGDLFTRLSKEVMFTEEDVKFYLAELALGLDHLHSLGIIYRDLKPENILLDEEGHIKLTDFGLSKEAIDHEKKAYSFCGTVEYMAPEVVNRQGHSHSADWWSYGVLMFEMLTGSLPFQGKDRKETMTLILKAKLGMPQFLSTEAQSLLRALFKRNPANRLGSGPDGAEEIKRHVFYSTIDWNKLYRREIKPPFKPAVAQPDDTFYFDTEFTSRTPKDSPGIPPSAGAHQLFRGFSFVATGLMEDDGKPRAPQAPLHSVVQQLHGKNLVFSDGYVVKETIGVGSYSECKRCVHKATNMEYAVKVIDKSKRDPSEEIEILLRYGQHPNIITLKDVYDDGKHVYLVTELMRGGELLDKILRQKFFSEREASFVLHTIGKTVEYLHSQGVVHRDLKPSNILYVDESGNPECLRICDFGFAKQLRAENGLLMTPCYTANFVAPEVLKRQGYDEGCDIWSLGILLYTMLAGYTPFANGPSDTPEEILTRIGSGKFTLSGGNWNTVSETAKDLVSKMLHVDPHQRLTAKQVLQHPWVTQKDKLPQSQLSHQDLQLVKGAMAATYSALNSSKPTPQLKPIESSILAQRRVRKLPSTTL
Sequence of Serine/threonine-protein kinase tousled-like 2 (Homo sapiens) (Q86UE8 whole entry, looked up, the tested form may be a part): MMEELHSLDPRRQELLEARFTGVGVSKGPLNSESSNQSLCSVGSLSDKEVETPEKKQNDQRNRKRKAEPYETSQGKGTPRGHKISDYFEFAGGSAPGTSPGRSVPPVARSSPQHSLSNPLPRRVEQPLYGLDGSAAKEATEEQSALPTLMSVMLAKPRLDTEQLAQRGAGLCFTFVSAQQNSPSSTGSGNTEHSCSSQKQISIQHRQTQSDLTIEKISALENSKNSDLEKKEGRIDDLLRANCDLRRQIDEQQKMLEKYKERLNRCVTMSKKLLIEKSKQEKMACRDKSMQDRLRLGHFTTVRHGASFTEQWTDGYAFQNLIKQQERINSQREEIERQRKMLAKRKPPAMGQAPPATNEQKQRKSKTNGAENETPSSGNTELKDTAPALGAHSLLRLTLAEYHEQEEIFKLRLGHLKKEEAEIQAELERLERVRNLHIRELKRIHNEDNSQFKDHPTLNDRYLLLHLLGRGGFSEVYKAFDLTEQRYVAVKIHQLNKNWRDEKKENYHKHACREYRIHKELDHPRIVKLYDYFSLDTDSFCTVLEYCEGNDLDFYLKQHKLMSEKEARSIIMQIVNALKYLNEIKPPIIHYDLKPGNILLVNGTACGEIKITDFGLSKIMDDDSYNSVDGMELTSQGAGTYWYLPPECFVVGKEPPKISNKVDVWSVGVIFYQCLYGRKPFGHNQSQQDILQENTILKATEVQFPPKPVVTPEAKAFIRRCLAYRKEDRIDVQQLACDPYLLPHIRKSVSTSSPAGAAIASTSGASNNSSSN
Sequence of Mitogen-activated protein kinase 14 (Q16539 whole entry): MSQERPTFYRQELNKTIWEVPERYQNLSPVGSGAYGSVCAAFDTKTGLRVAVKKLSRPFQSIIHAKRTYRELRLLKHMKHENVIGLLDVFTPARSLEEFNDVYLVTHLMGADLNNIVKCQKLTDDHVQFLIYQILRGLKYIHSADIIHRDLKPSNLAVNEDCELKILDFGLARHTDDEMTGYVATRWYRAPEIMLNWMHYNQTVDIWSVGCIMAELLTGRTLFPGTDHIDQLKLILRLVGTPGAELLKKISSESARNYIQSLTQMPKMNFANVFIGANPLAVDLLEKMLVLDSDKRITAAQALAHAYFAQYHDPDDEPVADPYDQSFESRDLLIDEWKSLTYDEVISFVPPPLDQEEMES
Sequence of Ankyrin repeat and protein kinase domain-containing protein 1 (Homo sapiens) (Q8NFD2 whole entry, the tested form may be a part): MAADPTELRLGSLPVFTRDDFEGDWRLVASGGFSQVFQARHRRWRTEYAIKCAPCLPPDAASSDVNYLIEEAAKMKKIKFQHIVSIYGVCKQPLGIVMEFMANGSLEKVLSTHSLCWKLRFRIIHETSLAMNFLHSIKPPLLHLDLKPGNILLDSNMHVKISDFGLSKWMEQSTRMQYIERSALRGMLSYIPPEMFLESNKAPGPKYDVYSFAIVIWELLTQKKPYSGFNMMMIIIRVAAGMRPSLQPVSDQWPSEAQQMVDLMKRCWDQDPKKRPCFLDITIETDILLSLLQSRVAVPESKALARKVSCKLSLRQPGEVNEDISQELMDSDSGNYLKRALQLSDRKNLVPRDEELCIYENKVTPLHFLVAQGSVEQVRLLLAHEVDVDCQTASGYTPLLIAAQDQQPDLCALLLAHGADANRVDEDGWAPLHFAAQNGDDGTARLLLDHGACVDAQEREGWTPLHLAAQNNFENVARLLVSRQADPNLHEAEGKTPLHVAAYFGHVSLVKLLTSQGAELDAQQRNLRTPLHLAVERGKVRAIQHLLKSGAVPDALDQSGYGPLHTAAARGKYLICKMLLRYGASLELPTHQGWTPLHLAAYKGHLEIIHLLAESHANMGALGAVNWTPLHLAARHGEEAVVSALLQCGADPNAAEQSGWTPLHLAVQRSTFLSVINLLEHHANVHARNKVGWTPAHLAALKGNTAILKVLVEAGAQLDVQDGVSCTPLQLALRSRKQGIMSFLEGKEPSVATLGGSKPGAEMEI
Sequence of Calcium/calmodulin-dependent protein kinase type II subunit gamma (Homo sapiens) (Q13555 whole entry): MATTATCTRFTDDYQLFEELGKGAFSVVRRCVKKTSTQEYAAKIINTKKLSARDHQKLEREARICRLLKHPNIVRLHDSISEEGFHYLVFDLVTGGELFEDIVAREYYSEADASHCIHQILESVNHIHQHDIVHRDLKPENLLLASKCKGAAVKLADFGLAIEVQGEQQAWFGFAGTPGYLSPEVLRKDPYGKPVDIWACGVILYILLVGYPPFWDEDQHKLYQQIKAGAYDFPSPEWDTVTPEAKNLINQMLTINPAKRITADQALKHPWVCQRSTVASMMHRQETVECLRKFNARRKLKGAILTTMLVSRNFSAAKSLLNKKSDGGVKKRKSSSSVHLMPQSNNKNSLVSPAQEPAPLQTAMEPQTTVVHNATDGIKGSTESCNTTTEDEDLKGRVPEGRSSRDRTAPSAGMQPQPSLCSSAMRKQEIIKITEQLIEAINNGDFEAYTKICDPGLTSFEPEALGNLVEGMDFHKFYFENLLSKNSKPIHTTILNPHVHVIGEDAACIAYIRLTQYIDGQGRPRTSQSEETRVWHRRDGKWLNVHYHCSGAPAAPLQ
Sequence of RAC-beta serine/threonine-protein kinase (Homo sapiens) (P31751 whole entry): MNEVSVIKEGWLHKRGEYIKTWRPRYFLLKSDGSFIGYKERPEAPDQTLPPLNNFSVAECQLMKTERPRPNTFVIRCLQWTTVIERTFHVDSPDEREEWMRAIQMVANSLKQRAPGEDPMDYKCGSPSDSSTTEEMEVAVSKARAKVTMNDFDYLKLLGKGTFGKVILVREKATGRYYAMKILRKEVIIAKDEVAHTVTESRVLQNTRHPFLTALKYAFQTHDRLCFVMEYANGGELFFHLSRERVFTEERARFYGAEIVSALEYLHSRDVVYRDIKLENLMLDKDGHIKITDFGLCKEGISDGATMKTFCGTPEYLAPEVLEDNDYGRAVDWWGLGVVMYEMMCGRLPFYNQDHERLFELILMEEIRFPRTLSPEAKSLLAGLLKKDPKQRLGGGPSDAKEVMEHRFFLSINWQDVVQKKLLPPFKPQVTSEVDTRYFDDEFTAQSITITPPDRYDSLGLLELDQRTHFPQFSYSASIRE

As to `CCN1CCN(Cc2ccc(NC(=O)c3ccc(C)c(/C=C/c4cnc5[nH]ccc5c4OC)c3)cc2C(F)(F)F)CC1`, the inhibition was 30.2% in experiment [1], 6% in experiment [2] and -4.9% in [3].
As for `CCN1CCN(Cc2ccc(NC(=O)c3ccc(C)c(Oc4ccnc5[nH]ccc45)c3)cc2C(F)(F)F)CC1`, the inhibition in experiment [4] was -6.6%; in [5], 6.8%; in [6], 50.1%. The inhibition entry in [7] was “inactive”.
As to `CNc1cc(Oc2cc(C(=O)Nc3cc(N4CCN(C)CC4)cc(C(F)(F)F)c3)ccc2C)ncn1`, the figures for the inhibition in [8], in experiment [9] and in experiment [10] were 31.8%, 25.8% and 25%, respectively.
